For 16 compounds, Ki results are on record in ChEMBL document CHEMBL1132220 (J Med Chem, 1999).

Bridge positions count the residues as written; N and C are the ends. Square brackets hold non-standard residues; d marks the D form. Peptide text beside a SMILES is read from it. dPhe(4-F) = N[C@H](Cc1ccc(F)cc1)C(=O)O; 2Nal = N[C@@H](Cc1ccc2ccccc2c1)C(=O)O; 3Pal = N[C@@H](Cc1cccnc1)C(=O)O; Tle = CC(C)(C)[C@H](N)C(=O)O; Nle = CCCC[C@H](N)C(=O)O

Experiment [1] addresses Somatostatin receptor type 2 (Homo sapiens, UniProt P30874). Briefly: The compound was tested for binding affinity against human Somatostatin receptor type 2. The method in brief:
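Membranes from CHO-K1 cells transfected with the cloned human sst2. Incubated 30 min at 37 °C with 0.05 nM [125I]MK-678 in HEPES pH 7.4 with BSA, MgCl2, Trasylol, bacitracin and PMSF. Filtration on PEI-soaked GF/C filters. Nonspecific binding defined with 1.0 μM SRIF. Mean ± SEM; single values are from one experiment.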

Experiment [2] concerns the target Somatostatin receptor type 4 (Homo sapiens, UniProt P31391). The experiment in a line: The compound was tested for binding affinity against human Somatostatin receptor type 4. The method in brief:
(§1)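 CHO-K1 cells stably transfected (calcium phosphate) with cloned human sst3 or sst4. Membranes made in ice-cold 50 mM Tris-HCl, resuspended in 10 mM Tris-HCl, then incubated 30 min at 37 °C with 0.05 nM [125I]Tyr11-SRIF in HEPES pH 7.4 with BSA, MgCl2 and protease inhibitors. Filtered on GF/C; nonspecific binding with 1.0 µM SRIF. Mean ± SEM, or one experiment.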

Experiment [3] concerns the target Somatostatin receptor type 5 (Homo sapiens, UniProt P35346). The experiment in a line: The compound was tested for binding affinity against human Somatostatin receptor type 5. Put shortly:
(§2)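 Membranes from CHO-K1 cells transfected with the cloned human receptor. Terminated by filtration on PEI-soaked GF/C filters. Nonspecific binding defined with 1.0 μM SRIF. Mean ± SEM; single values are from one experiment.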

Experiment [4] concerns the target Somatostatin receptor type 3 (Homo sapiens, UniProt P32745). The experiment in a line: The compound was tested for binding affinity against human Somatostatin receptor type 3. The method in brief: as §1
The target in experiment [5] is Somatostatin receptor type 1 (Homo sapiens, UniProt P30872). The experiment in a line: The compound was tested for binding affinity against human Somatostatin receptor type 1. Put shortly:
as §2

Sequence of Somatostatin receptor type 2 (P30874 whole entry): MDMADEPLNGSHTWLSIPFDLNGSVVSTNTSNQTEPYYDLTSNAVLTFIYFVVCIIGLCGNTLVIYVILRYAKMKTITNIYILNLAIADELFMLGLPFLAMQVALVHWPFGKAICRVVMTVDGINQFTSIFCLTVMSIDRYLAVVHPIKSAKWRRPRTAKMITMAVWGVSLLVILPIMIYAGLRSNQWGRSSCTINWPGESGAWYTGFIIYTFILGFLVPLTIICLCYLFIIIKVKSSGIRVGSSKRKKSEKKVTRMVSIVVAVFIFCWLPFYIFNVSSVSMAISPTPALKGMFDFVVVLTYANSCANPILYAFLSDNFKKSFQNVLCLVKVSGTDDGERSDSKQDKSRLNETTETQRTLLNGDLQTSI
Sequence of Somatostatin receptor type 1 (P30872 whole entry): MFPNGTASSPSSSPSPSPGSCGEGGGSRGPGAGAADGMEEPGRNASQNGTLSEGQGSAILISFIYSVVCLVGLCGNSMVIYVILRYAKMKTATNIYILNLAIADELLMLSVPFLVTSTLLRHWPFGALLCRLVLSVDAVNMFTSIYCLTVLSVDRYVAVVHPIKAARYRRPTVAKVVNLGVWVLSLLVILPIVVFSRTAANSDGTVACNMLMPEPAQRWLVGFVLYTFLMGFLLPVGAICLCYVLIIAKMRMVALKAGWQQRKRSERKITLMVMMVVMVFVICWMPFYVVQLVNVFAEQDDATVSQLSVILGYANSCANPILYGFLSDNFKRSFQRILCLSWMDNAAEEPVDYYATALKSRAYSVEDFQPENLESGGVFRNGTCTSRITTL
Sequence of Somatostatin receptor type 5 (P35346 whole entry): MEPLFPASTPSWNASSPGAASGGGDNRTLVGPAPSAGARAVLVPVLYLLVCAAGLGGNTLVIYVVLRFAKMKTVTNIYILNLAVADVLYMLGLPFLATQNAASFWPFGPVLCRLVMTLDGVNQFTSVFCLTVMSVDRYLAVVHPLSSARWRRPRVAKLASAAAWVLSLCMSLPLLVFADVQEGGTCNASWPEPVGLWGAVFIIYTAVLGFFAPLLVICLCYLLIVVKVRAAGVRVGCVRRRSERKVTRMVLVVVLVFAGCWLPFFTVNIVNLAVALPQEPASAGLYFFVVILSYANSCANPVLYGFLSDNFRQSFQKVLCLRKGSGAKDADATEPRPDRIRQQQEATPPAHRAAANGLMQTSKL
Sequence of Somatostatin receptor type 3 (P32745 whole entry): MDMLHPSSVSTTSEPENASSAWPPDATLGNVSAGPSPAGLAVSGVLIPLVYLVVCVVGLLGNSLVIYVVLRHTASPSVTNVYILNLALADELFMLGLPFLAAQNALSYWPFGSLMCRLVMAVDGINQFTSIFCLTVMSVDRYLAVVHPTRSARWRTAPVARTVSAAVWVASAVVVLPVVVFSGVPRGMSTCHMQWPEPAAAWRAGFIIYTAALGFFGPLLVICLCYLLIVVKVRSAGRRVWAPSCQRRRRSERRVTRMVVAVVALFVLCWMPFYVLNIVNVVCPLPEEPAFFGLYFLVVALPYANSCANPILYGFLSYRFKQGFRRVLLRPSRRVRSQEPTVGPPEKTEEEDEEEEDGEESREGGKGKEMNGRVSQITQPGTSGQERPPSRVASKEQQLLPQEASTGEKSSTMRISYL
Sequence of Somatostatin receptor type 4 (P31391 whole entry): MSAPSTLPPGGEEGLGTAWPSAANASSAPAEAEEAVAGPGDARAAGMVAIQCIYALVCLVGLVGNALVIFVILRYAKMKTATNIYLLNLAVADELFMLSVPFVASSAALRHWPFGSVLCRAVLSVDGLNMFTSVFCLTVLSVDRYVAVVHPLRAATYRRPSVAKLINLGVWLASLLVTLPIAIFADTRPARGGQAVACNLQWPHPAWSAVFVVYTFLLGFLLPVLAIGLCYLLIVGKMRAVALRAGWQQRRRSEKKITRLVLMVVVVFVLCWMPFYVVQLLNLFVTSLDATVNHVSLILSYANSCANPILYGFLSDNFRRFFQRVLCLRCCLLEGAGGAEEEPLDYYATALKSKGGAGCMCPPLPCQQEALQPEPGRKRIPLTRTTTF

As for `CC(C)[C@@H]1NC(=O)[C@H](CCCCN)NC(=O)[C@@H](Cc2c[nH]c3ccccc23)NC(=O)[C@H](Cc2cccnc2)NC(=O)[C@H](NC(=O)[C@@H](N)Cc2ccc3ccccc3c2)CSSC[C@@H](C(=O)N[C@H](C(N)=O)C(c2ccccc2)c2ccccc2)NC1=O`, the Ki is 37 nM in experiment [1]; more than 1000 nM in experiment [2]; 725 nM in experiment [3]; 1600 nM in experiment [4]; more than 1000 nM in experiment [5].

Consider `NCCCC[C@@H]1NC(=O)[C@@H](Cc2c[nH]c3ccccc23)NC(=O)[C@H](Cc2cccnc2)NC(=O)[C@H](NC(=O)[C@@H](N)Cc2ccc3ccccc3c2)CSSC[C@@H](C(=O)N[C@@H](Cc2ccc3ccccc3c2)C(N)=O)NC(=O)CNC1=O`, for which the Ki in experiment [1] came to 163 nM; in experiment [2], 1570 nM; in experiment [3] it was 382 nM; in experiment [4], 192 nM; in experiment [5], 413 nM.

Take `CC(C)[C@@H]1NC(=O)[C@H](CCCCN)NC(=O)[C@@H](Cc2c[nH]c3ccccc23)NC(=O)[C@H](Cc2cccnc2)NC(=O)[C@H](NC(=O)[C@@H](N)Cc2ccc(Cl)cc2)CSSC[C@@H](C(=O)N[C@@H](Cc2ccc(Cl)cc2)C(N)=O)NC1=O`: the Ki in experiment [1] was 32 nM; in experiment [2], 301 nM; in experiment [3], 139 nM; in experiment [4], 51 nM; in experiment [5] it was more than 1000 nM.

For `CC(C)[C@H]1NC(=O)[C@H](CCCCN)NC(=O)[C@@H](Cc2c[nH]c3ccccc23)NC(=O)[C@H](Cc2c[nH]cn2)NC(=O)C(NC(=O)[C@@H](N)Cc2cccc(F)c2)CSSCC(C(=O)N[C@@H](Cc2cccc(F)c2)C(N)=O)NC1=O` (stereo in doubt), the Ki was 103 nM in experiment [1]; more than 1000 nM in experiment [2]; 734 nM in experiment [3]; 397 nM in experiment [4]; 60 nM in experiment [5].

Regarding `CC(C)(C)[C@@H]1NC(=O)[C@H](CCCCN)NC(=O)[C@@H](Cc2c[nH]c3ccccc23)NC(=O)[C@H](Cc2cccnc2)NC(=O)[C@H](NC(=O)[C@@H](N)Cc2ccc(Cl)cc2)CSSC[C@@H](C(=O)N[C@@H](Cc2ccc(Cl)cc2)C(N)=O)NC1=O`, the Ki in experiment [1] was 19 nM; in experiment [2], 1640 nM; in experiment [4], 58 nM; in experiment [5], more than 1000 nM.

For `CC(C)[C@@H]1NC(=O)[C@H](CCCCN)NC(=O)[C@@H](Cc2c[nH]c3ccccc23)NC(=O)[C@H](Cc2cccnc2)NC(=O)[C@H](NC(=O)[C@@H](N)Cc2ccc(Cl)cc2)CSSC[C@@H](C(=O)N[C@@H](Cc2ccc3ccccc3c2)C(N)=O)NC1=O`, the Ki in experiment [1] was 25 nM; in experiment [2] it was 1590 nM; in experiment [3], 240 nM; in experiment [4], 85 nM; in experiment [5], more than 1000 nM.

On to `CC(C)(C)[C@@H]1NC(=O)[C@H](CCCCN)NC(=O)[C@@H](Cc2c[nH]c3ccccc23)NC(=O)[C@H](Cc2cccnc2)NC(=O)[C@H](NC(=O)[C@H](N)Cc2ccc(F)cc2)CSSC[C@@H](C(=O)N[C@@H](Cc2ccc3ccccc3c2)C(N)=O)NC1=O` (H-[dPhe(4-F)][dC][3Pal][dW]K[Tle]C[2Nal]-NH2; disulfide 2-7), for which the inhibition constant (Ki) in experiment [1] is 132 nM; in experiment [2], 888 nM; in experiment [3], 260 nM; in experiment [4], 555 nM; in experiment [5], more than 1000 nM.

With `CCCC[C@@H]1NC(=O)[C@H](CCCCN)NC(=O)[C@@H](Cc2c[nH]c3ccccc23)NC(=O)[C@H](Cc2cccnc2)NC(=O)[C@H](NC(=O)[C@@H](N)Cc2ccc3ccccc3c2)CSSC[C@@H](C(=O)N[C@@H](Cc2ccc3ccccc3c2)C(N)=O)NC1=O` (H-[2Nal][dC][3Pal][dW]K[Nle]C[2Nal]-NH2; disulfide 2-7), the Ki in experiment [1] is 76 nM; in experiment [2], 672 nM; in experiment [3], 814 nM; in experiment [4] it was 126 nM; in experiment [5] it was 845 nM.

`CC(C)[C@@H]1NC(=O)[C@H](CCCCN)NC(=O)[C@@H](Cc2c[nH]c3ccccc23)NC(=O)[C@H](Cc2cccnc2)NC(=O)[C@H](NC(=O)[C@@H](N)Cc2c(F)c(F)c(F)c(F)c2F)CSSC[C@@H](C(=O)N[C@@H](Cc2c(F)c(F)c(F)c(F)c2F)C(N)=O)NC1=O`: the Ki stood at 633 nM in experiment [1]; 176 nM in experiment [2]; 960 nM in experiment [3]; 111 nM in experiment [4]; 525 nM in experiment [5].

On to `CC[C@H](C)[C@@H]1NC(=O)[C@H](CCCCN)NC(=O)[C@@H](Cc2c[nH]c3ccccc23)NC(=O)[C@H](Cc2cccnc2)NC(=O)[C@H](NC(=O)[C@@H](N)Cc2ccc3ccccc3c2)CSSC[C@@H](C(=O)N[C@@H](Cc2ccc3ccccc3c2)C(N)=O)NC1=O` (H-[2Nal][dC][3Pal][dW]KIC[2Nal]-NH2; disulfide 2-7), for which the Ki in experiment [1] is more than 1000 nM; in experiment [2], 1040 nM; in experiment [3], 847 nM; in experiment [4] it was 152 nM; in experiment [5], 172 nM.

For the compound `C[C@@H](O)[C@@H]1NC(=O)[C@H](CCCCN)NC(=O)[C@@H](Cc2c[nH]c3ccccc23)NC(=O)[C@@H](Cc2cccnc2)NC(=O)C(NC(=O)[C@@H](N)Cc2ccc(Cl)cc2)CSSCC(C(=O)N[C@@H](Cc2ccc3ccccc3c2)C(N)=O)NC1=O` (stereo in doubt), the Ki in experiment [2] was more than 1000 nM.

Turning to `C[C@@H](O)[C@@H]1NC(=O)[C@H](CCCCN)NC(=O)[C@@H](Cc2c[nH]c3ccccc23)NC(=O)[C@H](Cc2ccccn2)NC(=O)C(NC(=O)[C@@H](N)Cc2ccc(Cl)cc2)CSSCC(C(=O)N[C@@H](Cc2ccc3ccccc3c2)C(N)=O)NC1=O` (stereo in doubt), the inhibition constant Ki was 233 nM in experiment [1], 204 nM in experiment [3], 108 nM in experiment [4] and 1690 nM in experiment [5].

On to `C[C@@H](O)[C@@H]1NC(=O)[C@H](CCCCN)NC(=O)[C@@H](Cc2c[nH]c3ccccc23)NC(=O)[C@H](Cc2ccccc2)NC(=O)[C@H](NC(=O)[C@@H](N)Cc2ccc(Cl)cc2)CSSC[C@@H](C(=O)N[C@@H](Cc2ccc3ccccc3c2)C(N)=O)NC1=O`, for which the Ki was 51 nM in experiment [1], more than 1000 nM in experiment [2], 290 nM in experiment [4] and 443 nM in experiment [5].

On to `CC(C)(C)C[C@@H]1NC(=O)[C@H](CCCCN)NC(=O)[C@@H](Cc2c[nH]c3ccccc23)NC(=O)[C@H](Cc2cccnc2)NC(=O)C(NC(=O)[C@@H](N)Cc2ccc(Cl)cc2)CSSCC(C(=O)N[C@@H](Cc2ccc3ccccc3c2)C(N)=O)NC1=O` (stereo in doubt), for which the Ki stood at 166 nM in experiment [1], 110 nM in experiment [3], 175 nM in experiment [4] and 238 nM in experiment [5].

As for `CC(C)[C@@H]1NC(=O)[C@H](CCCCN)NC(=O)[C@@H](Cc2c[nH]c3ccccc23)NC(=O)[C@@H](Cc2ccccn2)NC(=O)[C@H](NC(=O)[C@@H](N)Cc2c(F)c(F)c(F)c(F)c2F)CSSC[C@@H](C(=O)N[C@@H](Cc2c(F)c(F)c(F)c(F)c2F)C(N)=O)NC1=O`, the Ki is 692 nM in experiment [1], 1380 nM in experiment [3], 93 nM in experiment [4] and 34 nM in experiment [5].

For the compound `CC(C)[C@@H]1NC(=O)[C@H](CCCCN)NC(=O)[C@@H](Cc2c[nH]c3ccccc23)NC(=O)[C@H](Cc2ccccn2)NC(=O)[C@H](NC(=O)[C@@H](N)Cc2c(F)c(F)c(F)c(F)c2F)CSSC[C@@H](C(=O)N[C@@H](Cc2c(F)c(F)c(F)c(F)c2F)C(N)=O)NC1=O`, the Ki in experiment [1] was more than 1000 nM; in experiment [3], 918 nM; in experiment [4], 170 nM; in experiment [5], 568 nM.
